The values that follow come from ChEMBL document CHEMBL4266029, “Zampanolides B-E from the Marine Sponge Cacospongia mycofijiensis: Potent Cytotoxic Macrolides with Microtubule-Stabilizing Activity” (J Nat Prod, 2018).

pIC50: −log10 of the molar value. Calls of active or inactive are those of the source. No cut-off for these calls is given here.

The species entered for assay [1] is Sus scrofa. In words: Induction of porcine tubulin polymerization assessed as microtubule stabilization at 27 uM measured at 1 min interval over 100 mins. A digest of the protocol:
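Fluorescence-based in vitro assay with purified porcine brain tubulin, run without microtubule-associated proteins and with glycerol omitted from the polymerization buffer. Compound at 27 μM final, with tubulin buffer added just before reading. Kinetic read at 37 °C, λex 360/λem 450 nm, every 1 min for 100 min. n = 3 replicates from a single preparation.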

The subject of assay [2] is HL-60. As to the kind of experiment: Cell cycle arrest in human HL60 cells assessed as accumulation at G2/M phase at 1 uM after 18 hrs by propidium iodide staining based flow cytometry (reference value: 22%). The assay is classed as functional. A digest of the protocol: (§1)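 HL-60 cells seeded at 1 × 10^5 cells/well, exposed to 1 μM compound for 18 h at 37 °C. Stained 30 min in the dark with propidium iodide (0.05 mg/mL in 0.1% sodium citrate, 0.1% Triton X-100, 100 μg/mL RNase), then DNA content read by flow cytometry. Reported as % cells in each phase; n = 2 replicates from a single experiment.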
A general note: A flow cytometer gives signals particle by particle.

Assay [3] relates to HL-60. As to the kind of experiment: Antiproliferative activity against human HL60 cells after 72 hrs by MTT assay. Type of assay: functional, cell-based. To be noted: HL-60, 72 h. The method in brief: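 HL-60 cells seeded at 1 × 10^4 cells/well, exposed to 2-fold serial dilutions with paclitaxel as positive control, 72 h at 37 °C. MTT (5 mg/mL in PBS) added for 2 h at 37 °C. Formazan dissolved overnight at 37 °C in 10% SDS/45% dimethylformamide, absorbance read at 570 nm. n = 3 independent experiments, two technical replicates each.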

Assay [4] relates to HL-60. In words: Cell cycle arrest in human HL60 cells assessed as accumulation at S phase at 1 uM after 18 hrs by propidium iodide staining based flow cytometry (reference value: 27%). Type of assay: functional. The method in brief: as §1
Assay [5] deals with HL-60. In words: Cell cycle arrest in human HL60 cells assessed as accumulation at G1 phase at 1 uM after 18 hrs by propidium iodide staining based flow cytometry (reference value: 51%). Type of assay: functional. The method in brief:
as §1

The species entered for assay [6] is Sus scrofa. In words: Induction of porcine tubulin polymerization assessed as microtubule stabilization at 2.8 uM measured at 1 min interval over 100 mins. A digest of the protocol:
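Fluorescence-based assay with purified porcine brain tubulin, no microtubule-associated proteins, glycerol omitted from polymerization buffer. Compound at 2.8 μM final, paclitaxel 2.8 μM as positive control, vehicle control. Tubulin buffer added immediately before reading. Kinetic read at 37 °C, λex 360/λem 450 nm, every 1 min for 100 min. n = 3 replicates, single preparation.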

For orientation: pIC50 means the IC50 on a negative log10 scale, so that one unit is a factor of ten. Read a low pIC50 as a large IC50. Consider `C=C1C[C@@H]2CCCC(=O)C/C(C)=C\C=C\C(=O)O[C@H]([C@H](O)NC(=O)/C=C\C=C\C)C/C(C)=C/[C@H](C1)O2`, for which the outcome in assay [1] was inactive. Moreover, the Activity was determined as 30% in assay [2], 25% in assay [4] and 44% in assay [5]. This compound showed a negative logarithm of the IC50 (pIC50) in assay [3] of 6.52.
Take `C=C1C[C@@H]2C/C=C/C(=O)C/C(C)=C/C=C/C(=O)O[C@H]([C@H](O)NC(=O)/C=C\C=C\C)C/C(C)=C/[C@H](C1)O2`: the Activity was 54% in assay [2], 30% in assay [4] and 16% in assay [5]. This compound gave a pIC50 in assay [3] of 8.48. Moreover, the outcome in assay [6] was Active.
The matching figures for `C=C1C[C@@H]2C/C=C/C(=O)C/C(C)=C\C=C\C(=O)O[C@H]([C@H](O)NC(=O)/C=C\C=C\C)C/C(C)=C/[C@H](C1)O2` [ZAMPANOLIDE]: 54%, 28%, 18%, 8.49 and “Active”.
`C=C1C[C@@H]2C/C=C/C(=O)C/C(C)=C\C=C\C(=O)O[C@H](C=O)C/C(C)=C/[C@H](C1)O2`: the result in assay [1] was inactive. Also, the Activity in assay [2] amounted to 54%; in assay [4] it was 29%; in assay [5], 17%. Moreover, the pIC50 in assay [3] is 6.62.
`CC(=O)O[C@H]1C(=O)[C@@]2(C)[C@H]([C@H](OC(=O)c3ccccc3)[C@]3(O)C[C@H](OC(=O)[C@H](O)[C@@H](NC(=O)c4ccccc4)c4ccccc4)C(C)=C1C3(C)C)[C@]1(OC(C)=O)CO[C@@H]1C[C@@H]2O` [PACLITAXEL]: the Activity was 58% in assay [2], 24% in assay [4] and 18% in assay [5]. The result in assay [6] was Active.
With `C=C1C[C@@H]2C/C=C/C(=O)C/C(C)=C\C=C\C(=O)O[C@H]([C@H](O)NC(=O)/C=C/C=C\C)C/C(C)=C/[C@H](C1)O2`, the Activity in assay [2] worked out at 55%; in assay [4] it was 26%; in assay [5], 19%. The negative-log IC50 (pIC50) in assay [3] was 8.28. Moreover, in assay [6], the outcome was Active.
